ChEMBL document CHEMBL4831478, “Bispecific Estrogen Receptor α Degraders Incorporating Novel Binders Identified Using DNA-Encoded Chemical Library Screening” (J Med Chem, 2021)
Activity calls are given as the source filed them. The calls are words filed in the database; no cut-off is given here.

Legend:
MCF7 [1] = assay: Antiproliferative activity against human MCF7 cells assessed as growth inhibition preincubated with estradiol for 30 mins followed by compound addition and measured after 7 days by CellTiter-Glo assay; assay type: functional; details: MCF7, 168 h, time 7 day
Summary of the method: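 MCF7 cells seeded in hormone-deprived media for 72 h. All wells except minimum-signal controls received 0.1 nM estradiol for 30 min, then compound in a 10-point dose series. Incubated 7 days at 37 °C, 5% CO2; ATP content read by CellTiter-Glo 2.0. Duplicate runs averaged.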

Estrogen receptor [2] = molecular target: T1, Estrogen receptor (Homo sapiens, UniProt P03372); assay: Induction of ERalpha degradation in human MCF7 cells assessed as decrease in ERalpha protein expression incubated for 48 hrs by Western blot analysis; assay type: cell-based
T1 sequence (P03372 whole entry): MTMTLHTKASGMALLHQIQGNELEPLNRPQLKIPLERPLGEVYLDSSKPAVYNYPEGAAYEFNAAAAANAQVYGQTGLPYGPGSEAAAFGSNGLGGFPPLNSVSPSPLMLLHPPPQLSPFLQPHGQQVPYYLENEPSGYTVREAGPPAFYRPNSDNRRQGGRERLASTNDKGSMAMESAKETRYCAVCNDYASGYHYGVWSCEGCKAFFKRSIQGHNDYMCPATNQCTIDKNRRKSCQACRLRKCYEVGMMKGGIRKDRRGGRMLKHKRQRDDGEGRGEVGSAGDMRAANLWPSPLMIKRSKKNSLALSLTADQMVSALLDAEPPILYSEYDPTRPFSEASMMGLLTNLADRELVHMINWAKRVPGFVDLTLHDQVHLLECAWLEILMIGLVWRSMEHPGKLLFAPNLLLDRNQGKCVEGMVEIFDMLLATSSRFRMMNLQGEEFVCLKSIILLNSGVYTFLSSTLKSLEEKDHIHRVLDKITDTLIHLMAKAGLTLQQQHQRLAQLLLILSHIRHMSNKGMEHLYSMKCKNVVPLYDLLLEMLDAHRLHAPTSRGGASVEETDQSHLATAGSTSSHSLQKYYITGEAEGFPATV

[3] = molecular target: T2, Estrogen receptor (Homo sapiens) (UniProt P03372); assay: (§1) Antagonist activity at ERalpha in human MCF7 cells assessed as reduction in PGR gene expression incubated for 24 hrs by qPCR analysis; assay type: cell-based; details: filed as antagonist
T2 sequence (whole entry): T1 sequence (P03372 whole entry)
Summary of the method: (§2)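 MCF7 cells in complete media, incubated 72 h, then dosed in a 6-point series (0.5% DMSO final) for 24 h at 37 °C. RNA extracted, cDNA made, TaqMan qPCR for progesterone receptor normalized to TBP. Comparative CT (ΔΔCT) used for dose-response curves.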

Estrogen receptor [4] = molecular target: T1, Estrogen receptor; assay: as §1; assay type: cell-based; summary of the method: as §2
[5] = molecular target: T2, Estrogen receptor (Homo sapiens); assay: Induction of ERalpha degradation in human MCF7 cells assessed as reduction in ERalpha expression at 1 uM after 2 hrs by Western blotting analysis; assay type: cell-based
Summary of the method: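 MCF7 cells in hormone-deprived media (agonist mode) or full-serum media (antagonist mode) were treated with 1 μM compound over a 48 h time course. Cells were lysed and ERα was detected by western blot, with tubulin as the normalizer.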

Estrogen receptor [6] = molecular target: T1, Estrogen receptor; assay: Induction of ERalpha degradation in human MCF7 cells assessed as decrease in ERalpha protein expression preincubated for 2 hrs followed by compound washout and measured after 22 hrs by Western blotting analysis; assay type: cell-based
Summary of the method: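 MCF7 in-cell western: 2 h compound treatment, washout, cells collected 22 h later, compared with continuous 24 h treatment; ERα normalized to tubulin.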

Homo sapiens = organism: Homo sapiens; assay: Selectivity index, ratio of DC50 for induction of ERalpha degradation in human MCF7 cells in presence of VHL298 to DC50 for induction of ERalpha degradation in human MCF7 cells; assay type: cell-based
Summary of the method: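 MCF7 cells were treated with a PROTAC dose series, alone or co-treated with the VHL ligand VHL298 (5 μM), for 48 h in total before collection. ERα degradation DC50 was determined under both conditions and the two values compared as a ratio.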

MCF7 [7] = assay: Antiproliferative activity against human MCF7 cells assessed as growth inhibition incubated for 7 days by CellTiter-Glo assay; assay type: functional; details: MCF7, 168 h, time 7 day
Summary of the method: (§3)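 Breast lines from ATCC, maintained in ATCC-specified media, treated with increasing compound doses in full-serum (complete) media for 7 days. Relative cell number measured by CellTiter-Glo ATP read-out.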

ZR-75-1 = assay: Antiproliferative activity against human ZR-75-1 cells assessed as growth inhibition incubated for 7 days by CellTiter-Glo assay; assay type: functional; details: ZR-75-1, 168 h, time 7 day; summary of the method: as §3
[8] = Cytotoxicity against human MCF-10A cells assessed as growth inhibition incubated for 7 days by CellTiter-Glo assay; assay type: cell-based; details: time 7 day; summary of the method: as §3
[9] = Solubility of compound; assay type: physicochemical
[10] = Apparent permeability of compound across apical to basolateral side in MDCK cells; assay type: ADME, cell-based, Canis lupus familiaris; details: dog
[11] = Clearance in CD1 mouse at 0.3 mg/kg, iv administered as cassette dosing […]; assay type: ADME, organism-based; details: in vivo
[12] = Volume of distribution at steady state in CD1 mouse at 0.3 mg/kg, iv administered as cassette dosing […]; assay type: ADME, organism-based; details: in vivo, read-out: Vdss
[13] = Bioavailability in CD1 mouse at 10 mg/kg, sc administered as single dose […]; assay type: ADME, organism-based; details: in vivo
MCF7 [14] = assay: Antitumor activity against human MCF7 cells xenografted in CD1 mouse assessed as tumor growth inhibition at 10 mg/kg, sc administered once daily for 28 days by caliper method; assay type: functional; details: 672 h, time 28 day, read-out: TGI
Summary of the method: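 Mice implanted with 17β-estradiol pellets (0.18 mg) 2 days before sc right-flank inoculation of 10×10^6 MCF-7 cells in PBS/Matrigel (50:50). Randomized at mean tumor 165 mm³, 8 per group. Dosed 10 mg/kg sc qd; fulvestrant reference 3 mg/mouse sc weekly. Caliper measurements twice weekly, V = 0.5a×b². TGI from medians. Body weight recorded before each dosing.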

[15] = Drug uptake in CD1 mouse tumor xenografted with human MCF7 cells 10 mg/kg, sc measured after 3 hrs post last dose; details: in vivo

GI50 (MCF7 [1]): 30 nM
DC50 (Estrogen receptor [2]): 6 nM
Activity [3]: Dose-Dependent Effect
EC50 (Estrogen receptor [4]): 27 nM
Activity [5]: Active
DC50 (Estrogen receptor [6]): 37 nM
GI50 (MCF7 [7]): 13.8 nM
solubility [9]: < 0.2 µM
Papp A→B [10]: < 0.1 ×10⁻⁶ cm/s
clearance [11]: 23 mL/min/kg
Vd [12]: 4.82 L/kg
bioavailability [13]: > 100%
Drug uptake [15]: Active
Compound: Cc1ncsc1-c1ccc([C@@H](C)NC(=O)[C@@H]2C[C@@H](O)CN2C(=O)[C@H](NC(=O)COCCOCc2cn(CCOc3ccc(N(Cc4cccc(O)c4Cl)CC4(c5ccccc5F)CCCC4)cc3)nn2)C(C)(C)C)cc1
Selectivity Index (Homo sapiens): 8
GI50 (ZR-75-1): 40.9 nM
GI50 at 168 h [8]: > 10000 nM
inhibition in vivo at 10 mg/kg (MCF7 [14]): 30.8%
